Source: PubChem BioAssay
Only some compounds are listed: those with a hit (about 2.3% of all), similar ones and a draw of the others.
TRPC6 inhibitor – blocks the mouse TRPC6 cation channel; B-score at 10 µM; AID 2553; Q61143; HEK293-TRPC6, membrane potential dye, ACh-evoked depolarization; hits give low values; hit rate 1.1% among 310,000;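 active = B-score under library mean minus 3 SD, initial fluorescence not abnormally high, positive integrated signal ratio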;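 note: B-score derived from integrated fluorescence ratio over the kinetic read; more negative B-score means stronger inhibition of depolarization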
Target sequence (Q61143 whole entry, looked up): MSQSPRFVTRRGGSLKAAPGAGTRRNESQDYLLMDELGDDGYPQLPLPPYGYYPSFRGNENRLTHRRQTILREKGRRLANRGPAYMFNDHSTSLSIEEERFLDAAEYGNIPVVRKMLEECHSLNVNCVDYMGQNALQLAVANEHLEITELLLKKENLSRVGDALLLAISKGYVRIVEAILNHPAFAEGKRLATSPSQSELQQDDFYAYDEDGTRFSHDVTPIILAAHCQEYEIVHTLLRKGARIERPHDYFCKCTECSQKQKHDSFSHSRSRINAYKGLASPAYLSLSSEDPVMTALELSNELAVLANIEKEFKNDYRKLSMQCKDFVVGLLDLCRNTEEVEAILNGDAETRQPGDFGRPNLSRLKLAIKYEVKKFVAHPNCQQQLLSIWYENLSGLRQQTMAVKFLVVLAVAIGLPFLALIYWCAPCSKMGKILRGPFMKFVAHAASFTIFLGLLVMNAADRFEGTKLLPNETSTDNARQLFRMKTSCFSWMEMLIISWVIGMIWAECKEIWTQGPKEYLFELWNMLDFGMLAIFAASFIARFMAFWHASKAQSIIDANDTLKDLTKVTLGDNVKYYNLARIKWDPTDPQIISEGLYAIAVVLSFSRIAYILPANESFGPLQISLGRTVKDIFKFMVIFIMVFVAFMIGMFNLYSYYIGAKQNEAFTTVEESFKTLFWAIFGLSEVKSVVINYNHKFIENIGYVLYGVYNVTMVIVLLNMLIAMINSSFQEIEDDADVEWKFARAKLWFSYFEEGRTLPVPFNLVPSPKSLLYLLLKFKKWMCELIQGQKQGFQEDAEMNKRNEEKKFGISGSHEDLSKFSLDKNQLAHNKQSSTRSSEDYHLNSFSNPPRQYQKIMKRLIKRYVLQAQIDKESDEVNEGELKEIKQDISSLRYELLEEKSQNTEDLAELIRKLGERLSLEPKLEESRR
TRPC6 act – mouse TRPC6 channel activation; Q61143; HEK293-TRPC6 membrane potential dye fluorescence; hits give high values; B-score at 10 µM; hit rate 0.13% among 310,000; AID 2550;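 active = B-score of the integrated fluorescence ratio above library mean plus 3 SD, and starting fluorescence ratio within library mean plus 5 SD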;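 note: higher score means more depolarization so channel activation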
TRPC4 PAM – allosteric potentiators of mouse TRPC4 channel; Q9QUQ5; HEK293 TRPC4beta/mu-opioid, DAMGO EC20, Fluo-4 Ca2+ flux; hits give high values; B-score at 10 µM; hit rate 0.42% among 310,000; AID 2227;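 active = B-score of calcium response area above 5 SD of library B-scores, with initial fluorescence ratio within 5 SD of library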
TRPC4 agonist – opens the mouse TRPC4 cation channel; AID 2237; Q9QUQ5; HEK293 TRPC4beta/mu-opioid, Fluo4 calcium fluorescence; hits give high values; hit rate 0.49% among 310,000; B-score at 10 µM;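 active = B-score above 5 SD of library B-scores, and initial fluorescence ratio not above library mean plus 5 SD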;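 note: positive B-score marks a calcium rise read as TRPC4 activation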
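Test system: HEK293 cells stably co-expressing mouse TRPC4beta and mu-opioid receptor | Schedule: Fluo4 dye loading 45 min at room temperature, 110 s recording | Measured by: Kinetic Fluo4 calcium fluorescence, 5 s baseline at 1 Hz | Evaluation: B score of integrated ratio | Controls: Buffer (low) and maximal DAMGO (high)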
TRPC4 inh – blocks the mouse TRPC4 cation channel | Q9QUQ5 | HEK293 TRPC4beta/mu-opioid, DAMGO-evoked Fluo4 calcium flux; hits give low values | B-score at 10 µM | hit rate 0.39% among 300,000;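 active = B-score over 3 SD under the library average, no early fluorescence shift, positive overall ratio signal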
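Material: HEK293 cells with stable TRPC4beta plus mu-opioid receptor expression; probe or stimulus: DAMGO in two steps, submaximal then maximal; technique: Fluo4 calcium fluorescence by kinetic imaging, 5 s 1 Hz baseline; measure: integrated fluorescence ratio relative to baseline, converted to per-well B score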
TRPC4 sel inh 2 – second selectivity test of TRPC6 inhibitors: effect on mouse TRPC4. shares compounds with TRPC6 inhibitor. inhibition, % at 10 µM. hit rate 42% among 920. HEK293 TRPC4/MOR, membrane potential dye fluorescence; channel activated by saturating DAMGO dose;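 active = compounds whose fluorescence signal differed from control wells by over 3 SD, either direction, in both duplicate plates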
TRPC4 spec – selectivity of TRPC6 inhibitors: effect on mouse TRPC4 | shares compounds with TRPC6 inhibitor | HEK293 TRPC4/mu-opioid, membrane potential fluorescence | activity change, negative = inhibition, % at 10 µM | hit rate 61% among 920 | AID 2777;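 active = rise or fall in signal beyond 3 SD of buffer-only wells in both replicate plates, either sign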;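 note: integrated kinetic ratio of fluorescence range over baseline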
HEK293 MPD ctr 2-1 – second check of TRPC6 inhibitor effects in parental HEK293 cells. signal change vs control, % at 10 µM. hit rate 31% among 920. parental HEK293 membrane potential dye fluorescence; maximal acetylcholine challenge after compound addition. shares compounds with TRPC6 inhibitor;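 active = membrane potential signal moving either way by over 3 SD of the maximum-effect control, in both duplicate plates, meaning non-specific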
HEK293 MPD ctr-1 – parental HEK293 nonspecific activity of TRPC6 inhibitors; shares compounds with TRPC6 inhibitor; parental HEK293 membrane potential dye fluorescence; membrane potential signal change, % at 10 µM; hit rate 60% among 920;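 active = membrane potential signal shifting up or down by more than 3 SD of buffer-only wells, on both duplicate plates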
HEK293 MPD ctr-2 – parental HEK293 nonspecific activity of TRPC6 modulators | shares compounds with TRPC6 inhibitor | membrane potential dye fluorescence | membrane potential signal change, % at 10 µM | hit rate 51% among 2,400 | AID 488924;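 active = membrane potential signal moves up or down beyond 5 SD from buffer-only wells, on both duplicate plates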
HEK293 MPD ctr 2-2 – second check of TRPC6 modulator effects in parental HEK293 cells; shares compounds with TRPC6 inhibitor; membrane potential dye fluorescence; after compound, maximal acetylcholine stimulation; inhibition, % at 10 µM; hit rate 14% among 2,400;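 active = membrane potential signal drops by more than 5 SD from the mean control signal, in both duplicate plates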
TRPC4 ctr mod – mouse TRPC4 off-target activity of TRPC6 modulators | shares compounds with TRPC6 inhibitor | HEK293 TRPC4/mu-opioid, membrane potential fluorescence | percent change from control (negative = decrease, positive = increase), % at 10 µM | hit rate 69% among 2,400 | AID 488927;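 active = membrane potential signal moved up or down beyond 5 SD of buffer control wells, in both duplicate plates, actives on both sides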
TRPC4/MOR inh 2 – second selectivity test of TRPC6 modulators against mouse TRPC4; shares compounds with TRPC6 inhibitor; HEK293 TRPC4/mu-opioid, membrane potential dye fluorescence; stimulated with maximal-effect DAMGO; inhibition, % at 10 µM; hit rate 55% among 2,400; AID 488928;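 active = drop in membrane potential signal beyond 5 SD of the control wells in both duplicate plates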;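 note: TRPC4 counter screen for TRPC6 hits run under conditions tuned for TRPC6 not TRPC4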
TRPC6 block conf – confirmation of mouse TRPC6 inhibitors | shares compounds with TRPC6 inhibitor | HEK293-TRPC6, membrane potential dye, ACh-evoked depolarization | inhibition, % at 10 µM | hit rate 43% among 3,300 | AID 488960;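 active = fluorescence ratio falls more than 5 SD below the full-stimulation control mean, in both duplicate runs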;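 note: integrated fluorescence ratio of peak minus minimum over baseline after agonist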
TRPC6 act conf – mouse TRPC6 activator confirmation | HEK293-TRPC6 membrane potential dye fluorescence, FDSS | shares compounds with TRPC6 inhibitor | hit rate 11% among 2,800 | AID 488961 | activation, % at 10 µM;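 active = ratio signal rise beyond 5 SD above unstimulated control wells' mean, seen in both duplicate runs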
A number is an active result.

Cc1ccc(N/C(N)=N/c2nc(C)cc(N3CCCCC3)n2)c(C)c1 was read as TRPC6 inhibitor -8.9, TRPC6 act inactive, TRPC4 PAM inactive, TRPC4 agonist inactive, TRPC4 inh inactive, HEK293 MPD ctr-2 339%, HEK293 MPD ctr 2-2 inactive, TRPC4 ctr mod 74%, TRPC4/MOR inh 2 66% and TRPC6 block conf 82%.
`Nc1ccc(/C=C/C(=O)c2cccs2)cc1` gave TRPC6 inhibitor inactive, TRPC6 act 81, TRPC4 PAM inactive, TRPC4 agonist 92, TRPC4 inh inactive, HEK293 MPD ctr-2 active, HEK293 MPD ctr 2-2 active, TRPC4 ctr mod 291%, TRPC4/MOR inh 2 76% and TRPC6 act conf 543%.
CCCNC(=S)N1CCN(C(c2ccccc2)c2ccccc2)CC1 was read as TRPC6 inhibitor inactive, TRPC6 act inactive, TRPC4 PAM inactive, TRPC4 agonist inactive and TRPC4 inh inactive.
Screening Cc1ccc(-c2nc(C(=O)NCCCN(C)C)cc3c2[nH]c2ccccc23)cc1 returned TRPC6 inhibitor -9.8, TRPC6 act inactive, TRPC4 PAM inactive, TRPC4 agonist inactive, TRPC4 inh inactive, TRPC4 sel inh 2 30%, TRPC4 spec -21%, HEK293 MPD ctr 2-1 30%, HEK293 MPD ctr-1 -255%, TRPC6 block conf 78% and TRPC6 act conf inactive.
`O=[N+]([O-])c1ccc2nc(-c3ccncc3)[nH]c2c1` gave TRPC6 inhibitor -6.4, TRPC6 act inactive, TRPC4 PAM inactive, TRPC4 agonist inactive, TRPC4 inh inactive, HEK293 MPD ctr-2 -304%, HEK293 MPD ctr 2-2 60%, TRPC4 ctr mod -52%, TRPC4/MOR inh 2 36%, TRPC6 block conf inactive and TRPC6 act conf inactive.
`O=C(CN1CCN(c2ccc(C(F)(F)F)cn2)CC1)Nc1ccc2c(c1)OCO2` gave TRPC6 inhibitor inactive, TRPC6 act inactive, TRPC4 PAM inactive, TRPC4 agonist inactive and TRPC4 inh inactive.
`COc1ccccc1CNC1CCCc2ccccc21` (stereo not drawn) gave TRPC6 inhibitor -7.43, TRPC6 act inactive, TRPC4 PAM inactive, TRPC4 agonist inactive, TRPC4 inh inactive, TRPC4 sel inh 2 inactive, TRPC4 spec 19.9%, HEK293 MPD ctr 2-1 inactive, HEK293 MPD ctr-1 9.1% and TRPC6 block conf 64.8%.
Cc1ccc(S(=O)(=O)N2CCN(C(=O)Cc3ccc4c(c3)OCCO4)CC2)cc1C was read as TRPC6 inhibitor -6.08, TRPC6 act inactive, TRPC4 PAM inactive, TRPC4 agonist inactive, TRPC4 inh inactive, HEK293 MPD ctr-2 inactive, HEK293 MPD ctr 2-2 inactive, TRPC4 ctr mod inactive, TRPC4/MOR inh 2 inactive, TRPC6 block conf inactive and TRPC6 act conf inactive.
`S=c1[nH]nc(-c2ccc(Cl)cc2Cl)n1-c1ccccc1` gave TRPC6 inhibitor inactive, TRPC6 act inactive, TRPC4 PAM inactive, TRPC4 agonist inactive and TRPC4 inh inactive.
CCNc1sc(C(=O)OCC)c(N)c1C#N was read as TRPC6 inhibitor inactive, TRPC6 act inactive, TRPC4 PAM inactive, TRPC4 agonist inactive and TRPC4 inh inactive.
`Cc1c(C(=O)OC(C)CCN(C)C)oc2ccccc12` (stereo not drawn) gave TRPC6 inhibitor -9.7, TRPC6 act inactive, TRPC4 PAM inactive, TRPC4 agonist inactive, TRPC4 inh inactive, TRPC4 sel inh 2 inactive, TRPC4 spec 7.3%, HEK293 MPD ctr 2-1 inactive, HEK293 MPD ctr-1 11% and TRPC6 block conf inactive.
Screening CCN(CC)CCNc1cc(C)c(C#N)c2nc3ccccc3n12 returned TRPC6 inhibitor -11, TRPC6 act inactive, TRPC4 PAM inactive, TRPC4 agonist inactive, TRPC4 inh inactive, HEK293 MPD ctr-2 -411%, HEK293 MPD ctr 2-2 96%, TRPC4 ctr mod -66%, TRPC4/MOR inh 2 62%, TRPC6 block conf 71% and TRPC6 act conf inactive.
CCN(CC)S(=O)(=O)c1ccc(N2CCOCC2)c(NC(=O)C2CCCO2)c1 (stereo not drawn) was read as TRPC6 inhibitor inactive, TRPC6 act inactive, TRPC4 PAM inactive, TRPC4 agonist inactive and TRPC4 inh inactive.
CS(=O)(=O)Nc1cccc(-c2cn3c(n2)SCC3)c1 was read as TRPC6 inhibitor inactive, TRPC6 act inactive, TRPC4 PAM inactive, TRPC4 agonist inactive and TRPC4 inh inactive.
`CCN1CCN(c2c(C=O)c(Cl)nc3ccc(OC)cc23)CC1` gave TRPC6 inhibitor -7.5, TRPC6 act inactive, TRPC4 PAM inactive, TRPC4 agonist 78, TRPC4 inh inactive, HEK293 MPD ctr-2 -276%, HEK293 MPD ctr 2-2 72%, TRPC4 ctr mod inactive, TRPC4/MOR inh 2 54%, TRPC6 block conf 58% and TRPC6 act conf inactive.
Screening CN1CCc2c(c3ccccc3n2Cc2ccccc2)C1 returned TRPC6 inhibitor -5.4, TRPC6 act inactive, TRPC4 PAM inactive, TRPC4 agonist inactive, TRPC4 inh inactive, HEK293 MPD ctr-2 141%, HEK293 MPD ctr 2-2 inactive, TRPC4 ctr mod 18%, TRPC4/MOR inh 2 64% and TRPC6 block conf inactive.
For Cc1cccc(NC(=O)c2ccc3nccnc3c2)c1C the results were TRPC6 inhibitor inactive, TRPC6 act inactive, TRPC4 PAM inactive, TRPC4 agonist inactive and TRPC4 inh inactive.
